The source made the active and inactive calls. The calls are words filed in the database; no cut-off is given here.
Assays:
[1] = test system: Bel-7402; test: Induction of apoptosis in human Bel7402 cells assessed as necrotic cells at 1 nM after 72 hrs by Annexin V/propidium iodide staining based flow cytometric analysis (reference value: 0.38%); assay type: functional
[2] = test system: KB; test: Cell cycle arrest in human KB/VCR cells assessed as delay in progression of S-phase to G2-phase at 10 nM pre-treated with aphidicolin for 16 hrs followed by compound addition measured up to 12 hrs by propidium iodide staining-based flow cytometric method; assay type: functional
Procedure, shortened: (§1)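 Exponentially growing cells synchronized in early S phase with 0.2 μg/mL aphidicolin for 16 h. Cells released into fresh medium with or without compound for set times. Ethanol-fixed, stained with PI/RNase, and cell cycle distribution read by flow cytometry. Representative of three independent experiments.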

[3] = Selectivity ratio of IC50 for human MRC5 cells to IC50 for human A549 cells
Procedure, shortened: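 SRB assay: A549 (F-12, 10% FBS) and MRC-5/MRC-9 (EMEM, 10% FBS) treated in triplicate 72 h, fixed with ice-cold 10% TCA, stained with 0.4% SRB in 1% acetic acid, absorbance 540 nm; IC₅₀ by four-parameter logistic fit, mean of ≥3 independent experiments.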

[4] = test system: MRC5; test: Antiproliferative activity against human MRC5 cells assessed as reduction in viability after 72 hrs by SRB assay; assay type: cell-based; conditions: MRC5, 72 h
Procedure, shortened: (§2)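 Cells seeded and dosed in triplicate for 72 h. Suspension lines (HL-60, K-562, K562/ADR, HL-60/MX2) were read by MTT: 5 mg/mL MTT stock added, 4 h at 37 °C, formazan dissolved in 10% SDS/5% isobutanol/10 mM HCl, A570. Adherent lines were read by SRB: fixed with cold 10% TCA, stained with 0.4% SRB in 1% acetic acid, A540. IC50 from four-parameter logistic fit; mean of ≥3 independent experiments.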

[5] = test system: Bel-7402; test: Induction of apoptosis in human Bel7402 cells assessed as early apoptotic cells at 1 nM after 72 hrs by Annexin V/propidium iodide staining based flow cytometric analysis (reference value: 3.66%); assay type: functional
Procedure, shortened: (§3)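 BEL-7402 cells (3 × 10⁵ per well, 6-well plates) exposed for 72 h. Harvested, PBS-washed, resuspended in cold binding buffer with annexin V–FITC and PI, and stained 15 min in the dark at room temperature. Early apoptotic, late apoptotic and necrotic fractions quantified by flow cytometry.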

[6] = test system: L02; test: Antiproliferative activity against human LO2 cells assessed as reduction in viability after 72 hrs by SRB assay; assay type: cell-based; conditions: L02, 72 h; procedure, shortened: as §2
[7] = test system: Bel-7402; test: Cell cycle arrest in human Bel7402 cells assessed as accumulation in S-phase after 24 hrs by propidium iodide staining-based flow cytometry; assay type: functional
Procedure, shortened: (§4)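 BEL-7402 cells exposed for 24 h, then fixed in 70% ethanol at −20 °C for ≥1 h. Stained with 50 μg/mL propidium iodide plus 10 μg/mL RNase A for 30 min in the dark at room temperature. DNA content read by flow cytometry on ≥1.0 × 10⁴ cells per sample.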

[8] = test system: K562/Adr; test: Effect on P-gp expression in human K562/ADR cells up to 100 nM after 24 hrs by Western blot analysis; assay type: functional, cell-based
[9] = test system: SMMC-7721; test: Cell cycle arrest in human SMMC7721 cells assessed as delay in progression of S-phase to G2-phase at 1 to 10 nM pre-treated with aphidicolin for 16 hrs followed by compound addition measured after 24 hrs by propidium iodide staining-based flow cytometric method; assay type: functional; procedure, shortened: as §1
[10] = test system: Bel-7402; test: Induction of DNA damage in human Bel7402 cells assessed as increase in CHK2 phosphorylation at Thr68 residue at 1 to 100 nM after 1 hr by Western blot analysis; assay type: functional, cell-based
Procedure, shortened: (§5)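 BEL-7402 cells (1.5 × 10⁵ per well, 12-well plates) exposed to compounds for 1 h. Phospho-Chk1 Ser345, phospho-Chk2 Thr68 and γH2AX detected by Western blot. Camptothecin at 1 μM served as the DNA-damage reference.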

[11] = test system: Bel-7402; test: Induction of DNA damage in human Bel7402 cells assessed as increase in CHK1 phosphorylation at Ser345 residue at 1 to 100 nM after 1 hr by Western blot analysis; assay type: functional, cell-based; procedure, shortened: as §5
[12] = test system: K562/Adr; test: Cell cycle arrest in human K562/ADR cells assessed as delay in progression of S-phase to G2-phase at 1 to 10 nM pre-treated with aphidicolin for 16 hrs followed by compound addition measured up to 24 hrs by propidium iodide staining-based flow cytometric method; assay type: functional
[13] = test system: Bel-7402; test: Induction of apoptosis in human Bel7402 cells assessed as late apoptotic cells at 10 nM after 72 hrs by Annexin V/propidium iodide staining based flow cytometric analysis (reference value: 3.6%); assay type: functional; procedure, shortened: as §3
[14] = test system: K562; test: Cell cycle arrest in human K562 cells assessed as delay in progression of S-phase to G2-phase at 1 to 10 nM pre-treated with aphidicolin for 16 hrs followed by compound addition measured up to 24 hrs by propidium iodide staining-based flow cytometric method; assay type: functional
[15] = test system: Bel-7402; test: Induction of apoptosis in human Bel7402 cells assessed as early apoptotic cells at 1 uM after 72 hrs by Annexin V/propidium iodide staining based flow cytometric analysis (reference value: 3.66%); assay type: functional; procedure, shortened: as §3
[16] = test system: Bel-7402; test: Induction of DNA damage in human Bel7402 cells assessed as increase in gamma-H2AX levels at 0.1 to 10 uM after 1 hr by Western blot analysis; assay type: functional, cell-based; procedure, shortened: as §5
[17] = test system: Bel-7402; test: Cell cycle arrest in human Bel7402 cells assessed as accumulation in S-phase at 0.012 to 1 uM after 24 hrs by propidium iodide staining-based flow cytometry; assay type: functional; procedure, shortened: as §4
[18] = test system: Bel-7402; test: Inhibition of colony formation in human Bel7402 cells at 0.01 to 10 uM after 24 hrs by SRB staining-based plate colony formation assay; assay type: functional, cell-based
Procedure, shortened: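 BEL-7402 cells seeded at 200 per well, treated in triplicate 24 h, washed twice with PBS, then grown 12 days in fresh medium; colonies stained with SRB and those ≥1 mm diameter counted; three independent experiments, mean ± SD.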

[19] = test system: Bel-7402; test: Inhibition of DNA synthesis in human Bel7402 cells assessed as BrdU incorporation at 1 uM preincubated for 1 hr followed by BrdU addition for 30 mins by FITC/propidium iodide staining based flow cytometry (reference value: 35.5%); assay type: functional; design: scale not given: the % may be the effect or the level left
Procedure, shortened: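 BEL-7402 cells (3 × 10⁵ per well) exposed to compounds 1 h, then labeled with 10 μM BrdU for 30 min; trypsinized, fixed in 70% ethanol at −20 °C ≥1 h, 2 N HCl 20 min, neutralized with 0.1 M borate, stained with anti-BrdU-FITC plus PI 30 min; BrdU-positive cells quantified by flow cytometry; three independent experiments, mean + SD.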

[20] = test system: Bel-7402; test: Induction of apoptosis in human Bel7402 cells assessed as necrotic cells at 10 uM after 72 hrs by Annexin V/propidium iodide staining based flow cytometric analysis (reference value: 0.38%); assay type: functional
[21] = test system: KB-V1; test: Growth inhibition of human KBV1 cells after 8 days by methylene blue-staining based spectrophotometry; assay type: functional; conditions: KB-V1, 192 h
[22] = test system: Bel-7402; test: Induction of apoptosis in human Bel7402 cells assessed as late apoptotic cells at 1 uM after 72 hrs by Annexin V/propidium iodide staining based flow cytometric analysis (reference value: 3.6%); assay type: functional; procedure, shortened: as §3
[23] = test system: Bel-7402; test: Induction of DNA damage in human Bel7402 cells assessed as increase in CHK2 phosphorylation at Thr68 residue at 0.1 to 10 uM after 1 hr by Western blot analysis; assay type: functional, cell-based; procedure, shortened: as §5

Structure (SMILES): COc1cc2c3c(c4ccc(O)cc4c2cc1OC)CN1CCCC[C@@H]1C3
- Activity [1]: 0.39%
- Activity [2]: Active
- Ratio IC50 [3]: 3 - 4
- IC50 [4]: 2.6 nM
- Activity [5]: 3.11%
- IC50 [6]: 2.7 nM
- Activity [7]: Dose-dependent effect
- Activity [8]: inactive
- Activity [9]: Active
- Activity [10]: inactive
- Activity [11]: inactive
- Activity [12]: Active
- Activity [13]: 14.2%
- Activity [14]: Active

Structure (SMILES): COc1cc2c3c(c4cc(OC)c(OC)cc4c2cc1OC)[C@H](O)[C@@H]1CCCN1C3
- Activity [15]: 2.56%
- Activity [16]: inactive
- Activity [17]: Active
- inhibition [18]: Active
- Activity [19]: 8.01%
- Activity [20]: 1.39%
- GI50 [21]: 30 nM
- Activity [22]: 1.92%
- Activity [23]: inactive

Source: ChEMBL document CHEMBL4049418, “6-OH-Phenanthroquinolizidine Alkaloid and Its Derivatives Exert Potent Anticancer Activity by Delaying S Phase Progression” (J Med Chem, 2017)
